Compounds with a hit are over-represented: about 1.6% of the library has one in this group of screens.
Lipid droplet = hepatic lipid droplet formation modulation | AML12 mouse hepatocytes, oleate lipid droplets, BODIPY imaging | hit rate 0.4% among 240,000 | inhibition, % at 6.5 µM;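 active = lipid droplet intensity inhibited by at least 50%, with more than 500 cells counted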
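Material: mouse AML12 hepatocyte cell line, fixed after treatment; Timing: compound with oleate, overnight; Technique: high-content imaging of BODIPY-stained droplets and DAPI nuclei; Probe or stimulus: oleate, 100 µM final; Dosing: compound at 6.5 µM only.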
SR-BI DiI inh = inhibitors of mouse SR-BI mediated HDL lipid uptake; Q61009; ldlA[mSR-BI] CHO cells, DiI-HDL uptake fluorescence, 3 h; inhibition, % at 12.5 µM; hit rate 0.96% among 320,000; AID 488896;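 active = mean replicate inhibition of at least 70% and a set share of replicates each scoring 70 or more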;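 also: 0% = median of neutral control wells and 100% = median of positive control wells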
TLR9-MyD88 block = TLR9-MyD88 interaction inhibition; CHO BLA complementation TLR9-MyD88, CCF4 FRET ratio; hit rate 0.21% among 340,000; Q9NR96+Q99836; inhibition, % at 4.98 µM;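 active = inhibition above the mean over all tested compounds plus 3 SD, cut at about 21% in these data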;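 also: 0% = DMSO only wells and 100% = clavulanate BLA inhibitor control wells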
NOD2-RIPK2 inh = blocks binding of human NOD2 to RIPK2. O43353. inhibition, % at 4.98 µM. hit rate 0.38% among 360,000. CHO BLA complementation NOD2-RIPK2, CCF4 ratio; in the data active = inhibition above about 21%;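 also: 0% = vehicle only and 100% = reference blocker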
SR-BI uptake up = enhances SR-BI lipid uptake from DiI-HDL; hit rate 0.096% among 320,000; CHO ldlA[mSR-BI] cells, DiI-HDL uptake fluorescence, 3 h; 100 = double the neutral-control signal; activation, % at 12.5 µM;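 active = mean replicate activation of at least 60% and every replicate at or above 60%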;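 also: 0% = median plate neutral-control signal and 100% = twice that signal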
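Material: SR-BI-overexpressing, LDLR-lacking CHO cells | Dosing: Single compound concentration, delivered by pin transfer | Probe or stimulus: Labelled HDL, 10 µg/mL | Signal: Bottom-read cell fluorescence after medium removal, ex 550/em 595 nm | Schedule: 3 h, 37 °C | Evaluation: HDL uptake via cellular fluorescence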
TLR4 MyD88 comp = TLR4-MyD88 interaction inhibition in cells | O00206+Q99836 | hit rate 0.18% among 200,000 | HeLa CL3-4 TLR4/MyD88 BLA complementation, FRET ratio | inhibition, % at 8.4 µM | AID 861; in the data active = inhibition above about 25%;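 also: 0% = vehicle and 100% = reference inhibitor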
* hit, by the source's call.

Oc1cc(-c2ccncc2)cc2cccnc12 was read as SR-BI DiI inh 9.1, TLR9-MyD88 block -0.7, NOD2-RIPK2 inh -1.8 and SR-BI uptake up -9.1.
`CC(=O)Nc1ccc(C(=O)N/N=C/c2cc(Br)cc(Br)c2O)cc1` gave Lipid droplet -8.1, SR-BI DiI inh 135.1*, TLR9-MyD88 block 9.0, NOD2-RIPK2 inh -2.0, SR-BI uptake up -135.1 and TLR4 MyD88 comp 4.8.
Cc1cc(C)cc(N(C(=O)c2csnn2)C(C(=O)NC2CCCC2)c2cccnc2)c1 (stereo unspecified) was read as Lipid droplet -13.5, TLR9-MyD88 block -4.0 and NOD2-RIPK2 inh -1.1.
CCOc1ccc(/C=N/NC(=O)Cc2csc(Nc3cccc(C(F)(F)F)c3)n2)c(OCC)c1 was read as SR-BI DiI inh 81.1*, TLR9-MyD88 block -1.0, NOD2-RIPK2 inh -5.4, SR-BI uptake up -81.1 and TLR4 MyD88 comp 5.4.
For COc1ccc(C(=O)NN)cc1COc1ccc(Br)cc1 the results were SR-BI DiI inh 97.4*, TLR9-MyD88 block -1.6, NOD2-RIPK2 inh -5.9, SR-BI uptake up -97.4 and TLR4 MyD88 comp 5.8.
`CN(C(=O)COC(=O)c1ccccc1Nc1ccccc1)C1CCS(=O)(=O)C1` (stereo unspecified) gave SR-BI DiI inh 46.4, TLR9-MyD88 block 2.6, NOD2-RIPK2 inh -3.9, SR-BI uptake up -46.4 and TLR4 MyD88 comp -2.8.
`COCc1cc(N2CCN(c3ccccc3F)CC2)nc(-c2ccccc2)n1` gave Lipid droplet 6.8, SR-BI DiI inh 79.7*, TLR9-MyD88 block 6.6, NOD2-RIPK2 inh -5.3, SR-BI uptake up -79.7 and TLR4 MyD88 comp 10.2.
Screening CCc1c(C(=O)Nc2cc(C)cc(C)c2)[nH]c(C)c1C(C)=O returned SR-BI DiI inh 76.6*, TLR9-MyD88 block -9.6, NOD2-RIPK2 inh 6.4, SR-BI uptake up -76.6 and TLR4 MyD88 comp -6.6.
`Cc1ccc(S(=O)(=O)N(C(=O)c2ccncc2)c2ccc(OC(=O)c3ccncc3)c3ccccc23)cc1` gave Lipid droplet -30.2, SR-BI DiI inh -429.6, TLR9-MyD88 block 14.1, NOD2-RIPK2 inh 7.2, SR-BI uptake up 429.6* and TLR4 MyD88 comp -2.4.
Screening O=C(c1cccc(S(=O)(=O)NCc2ccccc2)c1)N1CCN(c2ccccc2Cl)CC1 returned SR-BI DiI inh 40.9, TLR9-MyD88 block -13.9, NOD2-RIPK2 inh 1.8 and SR-BI uptake up -40.9.
Screening COc1ccc(C)cc1Nc1n[n+](-c2ccccc2)c(-c2cc([N+](=O)[O-])cc(OC)c2O)s1 returned Lipid droplet 0.1, SR-BI DiI inh 94.7*, TLR9-MyD88 block 1.6, NOD2-RIPK2 inh 3.1 and SR-BI uptake up -94.7.
O=S(=O)(c1cccc(-c2csc(-c3ccccc3)n2)c1)N1CCOCC1 was read as SR-BI DiI inh 16.6, TLR9-MyD88 block -0.7, NOD2-RIPK2 inh 7.1, SR-BI uptake up -16.6 and TLR4 MyD88 comp 7.4.
`O=C(CC1S/C(=N/N=C/c2cccs2)NC1=O)Nc1ccccc1F` (stereo unspecified) gave Lipid droplet 1.7, SR-BI DiI inh 80.3*, TLR9-MyD88 block -0.2, NOD2-RIPK2 inh -6.2, SR-BI uptake up -80.3 and TLR4 MyD88 comp 1.1.
`COc1ccc(-c2noc(CN(C)C(=O)Nc3ccccc3)n2)cc1` gave Lipid droplet -2.7, SR-BI DiI inh -1.9, TLR9-MyD88 block 1.8, NOD2-RIPK2 inh 3.4, SR-BI uptake up 1.9 and TLR4 MyD88 comp 6.0.
`Cc1nnc(SCC(=O)NC2CCS(=O)(=O)C2)n1Cc1ccccc1` (stereo unspecified) gave Lipid droplet 0.3, SR-BI DiI inh -65.9, TLR9-MyD88 block -1.0, NOD2-RIPK2 inh -2.6, SR-BI uptake up 65.9* and TLR4 MyD88 comp 2.7.
COc1cc(/C=N/NC(=O)c2ccc3ccccc3c2)ccc1Oc1ccc([N+](=O)[O-])cn1 was read as Lipid droplet 55.5*, SR-BI DiI inh 60.4, TLR9-MyD88 block -7.2, NOD2-RIPK2 inh -20.5, SR-BI uptake up -60.4 and TLR4 MyD88 comp 3.8.
Screening COc1ccccc1C1/C(=C(\O)c2c(C)nc3c(C)cccn23)C(=O)C(=O)N1CCCN(C)C (stereo unspecified) returned TLR4 MyD88 comp 10.5.
`CCOC(=O)C1=C(CN2CCC(C)CC2)NC(=O)NC1c1ccc(Cl)cc1` (stereo unspecified) gave Lipid droplet 3.5, SR-BI DiI inh 77.8*, TLR9-MyD88 block -10.2, NOD2-RIPK2 inh -6.5, SR-BI uptake up -77.8 and TLR4 MyD88 comp 9.7.
For Cc1nn(C(C)C(=O)NCc2cccs2)c(=O)c2nn(-c3ccccc3)c(C)c12 (stereo unspecified) the results were Lipid droplet -18.5, SR-BI DiI inh 18.9, TLR9-MyD88 block -5.8, NOD2-RIPK2 inh 0.7 and SR-BI uptake up -18.9.
For CCCCC(=O)Nc1cccc(NC(=O)CC)c1 the results were Lipid droplet -0.4, SR-BI DiI inh -43.4, TLR9-MyD88 block 2.9, NOD2-RIPK2 inh 4.3, SR-BI uptake up 43.4 and TLR4 MyD88 comp -1.8.
`COc1ccc(-c2c(-c3cc(OC)cc(OC)c3)n(C)c3ccc(-c4ccc(N(C)C)nc4)cc23)cc1` gave SR-BI DiI inh 83.1*, TLR9-MyD88 block -9.6, NOD2-RIPK2 inh -6.7 and SR-BI uptake up -83.1.
Cn1cc(C(=O)c2ccc(Cl)cc2Cl)cc1C(=O)N/N=C(\N)COc1ccc(Cl)cc1Cl was read as Lipid droplet 5.3, SR-BI DiI inh 83.5*, TLR9-MyD88 block -0.7, NOD2-RIPK2 inh -5.6, SR-BI uptake up -83.5 and TLR4 MyD88 comp -7.5.
For COc1cc(/C=N/NC(=O)c2cccc([N+](=O)[O-])c2)ccc1OCc1ccccc1 the results were Lipid droplet -8.0, SR-BI DiI inh 88.6*, TLR9-MyD88 block -5.6, NOD2-RIPK2 inh 4.9, SR-BI uptake up -88.6 and TLR4 MyD88 comp -5.5.
For COc1cc(N2N=C(c3ccccc3)CC2c2ccccc2)c(C=O)cc1C=O (stereo unspecified) the results were Lipid droplet 2.4, SR-BI DiI inh 16.7, TLR9-MyD88 block -13.3, NOD2-RIPK2 inh 5.6 and SR-BI uptake up -16.7.
For O=C(Nc1ccc(OCC(=O)N2CCOCC2)cc1)c1ccccc1F the results were Lipid droplet 7.9, SR-BI DiI inh -9.6, TLR9-MyD88 block 7.4, NOD2-RIPK2 inh -1.2 and SR-BI uptake up 9.6.
Screening CCCNC(=O)c1ccc(CN2CCc3ccccc3C2)cc1 returned Lipid droplet 8.4, SR-BI DiI inh -22.1, TLR9-MyD88 block 4.3, NOD2-RIPK2 inh -2.3, SR-BI uptake up 22.1 and TLR4 MyD88 comp -1.1.
`O=C(COC(=O)c1cc([N+](=O)[O-])ccc1N1CCOCC1)Nc1ccccc1OC(F)F` gave SR-BI DiI inh 73.7*, TLR9-MyD88 block 1.8, NOD2-RIPK2 inh 1.4 and SR-BI uptake up -73.7.
